Data published in ChEMBL document CHEMBL1122519, “Bispyridinamines: a new class of topical antimicrobial agents as inhibitors of dental plaque” (1984).
In brackets after ≈: the same amount, converted by molar mass.

Legend:
Actinomyces viscosus [1] = experiment: Compound is evaluated for minimal bactericidal concentration against plaque formation for Actinomyces viscosus; type: functional, organism-based
Outline: (§1)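 Preformed in vitro plaques of S. mutans NCTC 10449 or A. viscosus M-100 were grown on ceramic hydroxylapatite under anaerobic conditions at 37 °C in sucrose-supplemented medium. Plaques were immersed for 30 min at 37 °C in compound at 0.3–20 mM, rinsed, and moved to broth containing bromocresol purple. Kill was judged by no acid production, no turbidity increase and no growth on plating at 48 h. Plaques were run in quadruplicate.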

Actinomyces naeslundii = experiment: Compound is evaluated for plaque-bactericidal index (PBI) against Actinomyces naeslundii 631; type: functional
Actinomyces viscosus [2] = experiment: Compound is evaluated for plaque-bactericidal index (PBI) against Actinomyces viscosus M-100; type: functional
Escherichia coli [3] = experiment: Antimicrobial minimum inhibitory concentration against Escherichia coli AB1932-1; type: functional
Outline: (§2)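 Serial twofold tube dilution in tryptose phosphate broth. Each compound was prepared as a 1000 μg/mL aqueous stock and diluted in double-strength broth, then 2×10^5 cells were added. Tubes were incubated aerobically at 37 °C for 24 h. The MIC was taken as the lowest concentration with no visible growth.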

Escherichia coli [4] = experiment: Minimum inhibitory concentration against Escherichia coli (Vogel); type: functional; outline: as §2
Escherichia coli [5] = experiment: Antimicrobial minimum inhibitory concentration against Escherichia coli 100/B22; type: functional; outline: as §2
Klebsiella pneumoniae = experiment: Minimum inhibitory concentration against Klebsiella pneumonia 39645; type: functional; outline: as §2
Proteus mirabilis [6] = experiment: Minimum antimicrobial inhibitory concentration against Proteus mirabilis MGH-1; type: functional; outline: as §2
Pseudomonas aeruginosa [7] = experiment: Minimum antimicrobial inhibitory concentration against Pseudomonas aeruginosa MGH-2; type: functional; outline: as §2
Streptococcus mutans [8] = experiment: Compound is evaluated for the effect of saliva upon the antiplaque activity of the compound at 0% of saliva and at 0.01 percentage of compound; - = No plaque accumulation; type: functional, organism-based
Outline: (§3)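 Hydroxylapatite plate antiplaque assay against S. mutans run for 48 h, with two 1-min exposures to aqueous compound per 24 h. Growth medium contained 0, 5 or 50% pooled human saliva (paraffin-stimulated, centrifuged, filtered, membrane-sterilized). Plaque was stained with FD&C Red No. 3 and graded none, slight or moderate. Staining potential was scored on plates run without inoculum and graded none or slight.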

Streptococcus mutans [9] = experiment: Compound is evaluated for the effect of saliva upon the antiplaque activity of the compound at 0% of saliva and at 0.025 percentage of compound; - = No plaque accumulation; type: functional, organism-based; outline: as §3
Streptococcus mutans [10] = experiment: Compound is evaluated for the effect of saliva upon the antiplaque activity of the compound at 0% of saliva and at 0.05 percentage of compound; - = No plaque accumulation; type: functional, organism-based; outline: as §3
Streptococcus mutans [11] = experiment: Compound is evaluated for the effect of saliva upon the antiplaque activity of the compound at 50% of saliva and at 0.01 percentage of compound; - = No plaque accumulation; type: functional, organism-based; outline: as §3
Streptococcus mutans [12] = experiment: Compound is evaluated for the effect of saliva upon the antiplaque activity of the compound at 50% of saliva and at 0.025 percentage of compound; - = No plaque accumulation; type: functional, organism-based; outline: as §3
Streptococcus mutans [13] = experiment: Compound is evaluated for the effect of saliva upon the antiplaque activity of the compound at 50% of saliva and at 0.05 percentage of compound; - = No plaque accumulation; type: functional, organism-based; outline: as §3
Streptococcus mutans [14] = experiment: Compound is evaluated for the effect of saliva upon the antiplaque activity of the compound at 0% of saliva and at 0.025 percentage of compound; - = No staining; type: functional, organism-based; outline: as §3
Streptococcus mutans [15] = experiment: Compound is evaluated for the effect of saliva upon the antiplaque activity of the compound at 0% of saliva and at 0.05 percentage of compound; + = Slight staining; type: functional, organism-based; outline: as §3
Streptococcus mutans [16] = experiment: Compound is evaluated for the effect of saliva upon the antiplaque activity of the compound at 50% of saliva and at 0.01 percentage of compound; - = No staining; type: functional, organism-based; outline: as §3
Streptococcus mutans [17] = experiment: Compound is evaluated for the effect of saliva upon the antiplaque activity of the compound at 50% of saliva and at 0.025 percentage of compound; - = No staining; type: functional, organism-based; outline: as §3
Streptococcus mutans [18] = experiment: Compound is evaluated for plaque-bactericidal index (PBI) against Streptococcus mutans 10449; type: functional
Streptococcus mutans [19] = experiment: Compound is evaluated for the inhibition of plaque-forming enzyme of Streptococcus mutans OMZ-61; type: functional
Outline: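 S. mutans OMZ-61 was grown anaerobically at 37 °C for 24 h in glucose medium. The cell-free filtrate, adjusted to pH 5.5, served as the dextran/levan sucrase source. Reactions contained 3 μmol 14C-sucrose in citrate phosphate buffer pH 5.5 with 4% EtOH and ran 2 h at 37 °C. MeOH-insoluble polysaccharide was counted by scintillation. Compounds were tested at 50, 160 and 500 μg base/mL, with lower levels if needed, and I50 was read graphically.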

Staphylococcus aureus [20] = experiment: Minimum antimicrobial inhibitory concentration against Staphylococcus aureus; type: functional; outline: as §2
Streptococcus mutans [21] = experiment: Compound is evaluated for the effect of saliva upon the antiplaque activity of the compound at 50% of saliva and at 0.05 percentage of compound; + = Slight staining; type: functional, organism-based; outline: as §3
Streptococcus mutans [22] = experiment: Compound is evaluated for the effect of saliva upon the staining potential of the compound at 0% of saliva and at 0.01 percentage of compound; - = No staining; type: functional, organism-based; outline: as §3
Streptococcus mutans [23] = experiment: Compound is evaluated for minimal bactericidal concentration against plaque formation for Streptococcus mutans; type: functional, organism-based; outline: as §1
Streptococcus mutans [24] = experiment: Minimum plaque inhibitory concentration using a standard test organism, Streptococcus mutans OMZ-61; type: functional, organism-based
Outline: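 Ceramic hydroxylapatite plates were soaked twice for 1 min each in compound at […] (aqueous), air-dried and rinsed, then hung in sucrose beef-extract medium (pH 7.0) inoculated with late-log S. mutans OMZ-61. Incubation was anaerobic at 37 °C for 24 h, and treatment plus reinoculation were repeated for a second 24 h. Plaque was stained with 1% FD&C Red No. 3 and scored visually. The value is the lowest concentration giving no plaque while medium growth matched control.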

[25] = Compound is evaluated for stain index; type: functional
Outline: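 Ratio of the minimum concentration staining a plaque-free ceramic hydroxylapatite plate to the minimum plaque-inhibiting concentration, both run under the same conditions. Plates got two 1-min soaks (0.1–0.001%), each followed by air-drying, then a water rinse. They were then held 24 h anaerobically at 37 °C in sucrose beef-extract medium, with or without S. mutans OMZ-61, repeated once. Staining was 1-min 1% FD&C Red No. 3, scored visually.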

Streptococcus mutans [26] = experiment: Compound is evaluated for the growth inhibition of Streptococcus mutans OMZ-61; type: functional
Streptococcus mitis = experiment: Compound is evaluated for plaque-bactericidal index (PBI) against Streptococcus mitis 90557
Streptococcus sanguinis [27] = experiment: Compound is evaluated for plaque-bactericidal index (PBI) against Streptococcus sanguis 10558
Pseudomonas aeruginosa [28] = experiment: Compound is evaluated for the antimicrobial minimum inhibitory concentration against Pseudomonas aeruginosa MGH-1; type: functional
Streptococcus mutans [29] = experiment: Compound is evaluated for the effect of saliva upon the antiplaque activity at 50% of saliva and at 0.01 percentage of compound; + = Slight plaque accumulation; type: functional, organism-based; outline: as §3
Streptococcus mutans [30] = experiment: Compound is evaluated for the effect of saliva upon the antiplaque activity at 50% of saliva and at 0.025 percentage of compound; + = Slight staining; type: functional, organism-based; outline: as §3
Streptococcus mutans [31] = experiment: Compound is evaluated for the effect of saliva upon the antiplaque activity at 50% of saliva and at 0.05 percentage of compound; + = Slight staining; type: functional, organism-based; outline: as §3
Streptococcus sanguinis [32] = experiment: Compound is evaluated for plaque-bactericidal index (PBI) against Streptococcus sanguis 10558; type: functional
Streptococcus mutans [33] = experiment: Compound is evaluated for the effect of saliva upon the antiplaque activity at 0% of saliva and at 0.01 percentage of compound; - = No plaque accumulation; type: functional, organism-based; outline: as §3
Streptococcus mutans [34] = experiment: Compound is evaluated for the effect of saliva upon the antiplaque activity at 0% of saliva and at 0.025 percentage of compound; - = No plaque accumulation; type: functional, organism-based; outline: as §3
Streptococcus mutans [35] = experiment: Compound is evaluated for the effect of saliva upon the antiplaque activity at 0% of saliva and at 0.05 percentage of compound; - = No plaque accumulation; type: functional, organism-based; outline: as §3
Streptococcus mutans [36] = experiment: Compound is evaluated for the effect of saliva upon the antiplaque activity at 50% of saliva and at 0.025 percentage of compound; - = No plaque accumulation; type: functional, organism-based; outline: as §3
Streptococcus mutans [37] = experiment: Compound is evaluated for the effect of saliva upon the antiplaque activity at 50% of saliva and at 0.05 percentage of compound; - = No plaque accumulation; type: functional, organism-based; outline: as §3
Streptococcus mutans [38] = experiment: Compound is evaluated for the effect of saliva upon the antiplaque activity at 0% of saliva and at 0.025 percentage of compound; + = Slight staining; type: functional, organism-based; outline: as §3
Streptococcus mutans [39] = experiment: Compound is evaluated for the effect of saliva upon the antiplaque activity at 0% of saliva and at 0.05 percentage of compound; + = Slight staining; type: functional, organism-based; outline: as §3
Streptococcus mutans [40] = experiment: Compound is evaluated for the effect of saliva upon the antiplaque activity at 50% of saliva and at 0.01 percentage of compound; - = No staining; type: functional, organism-based; outline: as §3
Streptococcus mutans [41] = experiment: Compound is evaluated for minimum plaque inhibitory concentration using a standard test organism, Streptococcus mutans OMZ-61; type: functional
Outline: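 S. mutans OMZ-61 in pH 7.0 beef extract–trypticase medium with 0.5% sucrose. Sterile ceramic hydroxylapatite plates got two 1-min soaks in 0.1–0.001% compound, each followed by 1-min air-drying, then a 5-min water rinse. Plates were put in inoculated medium at 37 °C anaerobically for 24 h. The cycle was repeated for a second 24 h. Plaque was stained with 1% FD&C Red No. 3. Value is the lowest concentration completely preventing plaque.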

Staphylococcus aureus [42] = experiment: Compound is evaluated for the antimicrobial minimum inhibitory concentration against Staphylococcus aureus (Smith); type: functional; outline: as §2
Streptococcus mutans [43] = experiment: Compound is evaluated for the effect of saliva upon the staining potential at 0% of saliva and at 0.01 percentage of compound; + = Slight staining; type: functional, organism-based; outline: as §3
Proteus mirabilis [44] = experiment: Compound is evaluated for the antimicrobial minimum inhibitory concentration against Proteus mirabilis MGH-1; type: functional; outline: as §2

CCCCCCCCN=c1ccn(CCCCCCCCCCn2ccc(=NCCCCCCCC)cc2)cc1.Cl.Cl [OCTENIDINE HYDROCHLORIDE]
Concentration (Actinomyces viscosus [1]): 1.6 mM | PBI (Actinomyces naeslundii): 19.2 | PBI (Actinomyces viscosus [2]): 19.2 | MIC (Escherichia coli [3]): 1 µg/mL | MIC (Escherichia coli [4]): 1 µg/mL | MIC (Escherichia coli [5]): 1 µg/mL | MIC (Klebsiella pneumoniae): 2 µg/mL | MIC (Proteus mirabilis [6]): 2 µg/mL | MIC (Pseudomonas aeruginosa [7]): 3.9 µg/mL | Plaque accum (Streptococcus mutans [8]): No plaque accumulation | Plaque accum (Streptococcus mutans [9]): No plaque accumulation | Plaque accum (Streptococcus mutans [10]): No plaque accumulation | Plaque accum (Streptococcus mutans [11]): No plaque accumulation | Plaque accum (Streptococcus mutans [12]): No plaque accumulation | Plaque accum (Streptococcus mutans [13]): No plaque accumulation | Staining potential (Streptococcus mutans [14]): No staining | Staining potential (Streptococcus mutans [15]): No staining | Staining potential (Streptococcus mutans [16]): No staining | Staining potential (Streptococcus mutans [17]): No staining | PBI (Streptococcus mutans [18]): 25.6 | I50 (Streptococcus mutans [19]): 31 (ug of base) ml-1 | MIC (Staphylococcus aureus [20]): 1 µg/mL | Staining potential (Streptococcus mutans [21]): No staining | Staining potential (Streptococcus mutans [22]): No staining | Concentration (Streptococcus mutans [23]): 3.2 mM | Concentration (Streptococcus mutans [24]): 0.005% | Stain index [25]: 10 | MIC (Streptococcus mutans [26]): 1 (ug of base) ml-1 | PBI (Streptococcus mitis): 32 | PBI (Streptococcus sanguinis [27]): 32

N=C(NCCCCCCNC(=N)NC(=N)Nc1ccc(Cl)cc1)NC(=N)Nc1ccc(Cl)cc1 [CHLORHEXIDINE]
Concentration (Actinomyces viscosus [1]): 1.6 mM | PBI (Actinomyces naeslundii): 19.2 | PBI (Actinomyces viscosus [2]): 19.2 | MIC (Escherichia coli [3]): 0.5 µg/mL (≈ 0.989 µM) | MIC (Escherichia coli [4]): 0.5 µg/mL (≈ 0.989 µM) | MIC (Escherichia coli [5]): 1 µg/mL (≈ 1.98 µM) | MIC (Klebsiella pneumoniae): 3.9 µg/mL (≈ 7.72 µM) | MIC (Pseudomonas aeruginosa [28]): 15.6 µg/mL (≈ 30.9 µM) | Plaque accum (Streptococcus mutans [29]): No plaque accumulation | Staining potential (Streptococcus mutans [30]): No staining | Staining potential (Streptococcus mutans [31]): No staining | PBI (Streptococcus sanguinis [32]): 32 | Plaque accum (Streptococcus mutans [33]): No plaque accumulation | Plaque accum (Streptococcus mutans [34]): No plaque accumulation | Plaque accum (Streptococcus mutans [35]): No plaque accumulation | Plaque accum (Streptococcus mutans [36]): No plaque accumulation | Plaque accum (Streptococcus mutans [37]): No plaque accumulation | Staining potential (Streptococcus mutans [38]): No staining | Staining potential (Streptococcus mutans [39]): No staining | Staining potential (Streptococcus mutans [40]): No staining | PBI (Streptococcus mutans [18]): 25.6 | Min plague Inhibitory (Streptococcus mutans [41]): 0.005% | MIC (Staphylococcus aureus [42]): 0.2 µg/mL (≈ 0.396 µM) | Staining potential (Streptococcus mutans [43]): No staining | Concentration (Streptococcus mutans [23]): 3.2 mM | Stain index [25]: 1 | MIC (Proteus mirabilis [44]): 15.6 µg/mL (≈ 30.9 µM)
